Data as given in ChEMBL document CHEMBL4152197, “Proteolysis Targeting Chimeras (PROTACs) of Anaplastic Lymphoma Kinase (ALK)” (Eur J Med Chem, 2018).
Blank lines part the entries; values can stand above or below the molecule they belong to. Calls of active or inactive are those of the source. No cut-off for these calls is given here.

Columns and labels:
[1] = target: T1, Protein cereblon/ALK tyrosine kinase receptor/Nucleophosmin (Homo sapiens) (UniProt Q9UM73+P06748+Q96SW2); experiment: Induction of CRL4/CRBN ubiquitin ligase-mediated NPM-ALK fusion protein degradation in human SU-DHL1 cells assessed as reduction in NPM-ALK fusion protein levels at 100 nM after 16 hrs by Western blot analysis; format: cell-based; parameters: scale not given: the % may be the effect or the level left
Method in brief: (§1)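 SU-DHL-1 or NCI-H2228 cells, grown in RPMI-1640 with 10% FBS at 37 °C under 5% CO₂, were exposed to DMSO or serial dilutions of compound (up to 100 nM) for 16 h. Cells were lysed in Laemmli buffer and run on SDS-PAGE/PVDF immunoblots probed for ALK, p-ALK Y1507, STAT3, p-STAT3 Y705 and GAPDH. Band levels were normalized to GAPDH. DC50 was taken from a variable-slope fit, triplicate independent experiments, mean ± SEM.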

[2] = target: T2, ALK tyrosine kinase receptor (Homo sapiens, UniProt Q9UM73); experiment: Inhibition of ALK autophosphorylation at Y1507 residue in human SU-DHL1 cells pretreated with MLN4924 for 2 hrs followed by compound addition at 100 nM and measured after 6 hrs by Western blot analysis; format: cell-based
[3] = target: T1, Protein cereblon/ALK tyrosine kinase receptor/Nucleophosmin (Homo sapiens); experiment: Induction of CRL4/CRBN ubiquitin ligase-mediated NPM-ALK fusion protein degradation in human SU-DHL1 cells pretreated with MLN4924 for 2 hrs followed by compound addition at 100 nM and measured after 6 hrs by Western blot analysis; format: cell-based
[4] = target: T2, ALK tyrosine kinase receptor; experiment: Inhibition of ALK autophosphorylation at Y1507 residue in human SU-DHL1 cells pretreated with pomalidomide for 2 hrs followed by compound addition at 100 nM and measured after 6 hrs by Western blot analysis; format: cell-based
[5] = target: T1, Protein cereblon/ALK tyrosine kinase receptor/Nucleophosmin (Homo sapiens); experiment: Induction of CRL4/CRBN ubiquitin ligase-mediated NPM-ALK fusion protein degradation in human SU-DHL1 cells pretreated with pomalidomide for 2 hrs followed by compound addition at 100 nM and measured after 6 hrs by Western blot analysis; format: cell-based
NCI-H2228 = experiment: Growth inhibition of human NCI-H2228 cells after 3 days by luminescence-based CellTiter-Glo assay; format: functional, cell-based; details: for IC50: NCI-H2228, 72 h
[6] = target: T2, ALK tyrosine kinase receptor; experiment: Inhibition of ALK autophosphorylation at Y1507 residue in human SU-DHL1 cells pretreated with MG-132 for 2 hrs followed by compound addition at 100 nM and measured after 6 hrs by Western blot analysis; format: cell-based
[7] = target: T3, Protein cereblon/ALK tyrosine kinase receptor/Echinoderm microtubule-associated protein-like 4 (Homo sapiens) (UniProt Q9UM73+Q9HC35+Q96SW2); experiment: Induction of CRL4/CRBN ubiquitin ligase-mediated EML4-ALK fusion protein degradation in human NCI-H2228 cells assessed as reduction in STAT3 phosphorylation at Y705 residue at 60 nM after 8 to 24 hrs by Western blot analysis; format: cell-based
Method in brief: (§2)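 Time course by immunoblot. SU-DHL-1 (30 nM) or NCI-H2228 (60 nM) cells in RPMI-1640 with 10% FBS were held at a fixed degrader concentration and harvested over time up to 24 h. Lysates in Laemmli buffer were blotted for ALK fusion protein, p-ALK Y1507 and p-STAT3 Y705, with GAPDH as the loading reference.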

[8] = target: T3, Protein cereblon/ALK tyrosine kinase receptor/Echinoderm microtubule-associated protein-like 4 (Homo sapiens); experiment: Induction of CRL4/CRBN ubiquitin ligase-mediated EML4-ALK fusion protein degradation in human NCI-H2228 cells assessed as reduction in EML4-ALK fusion protein levels at 60 nM after 8 to 24 hrs hrs by Western blot analysis; format: cell-based; method in brief: as §2
[9] = target: T2, ALK tyrosine kinase receptor; experiment: Inhibition of ALK in human SU-DHL1 cells assessed as reduction in STAT3 phosphorylation at Y705 residue at 100 nM after 16 hrs by Western blot analysis; format: cell-based; method in brief: as §1
[10] = target: T1, Protein cereblon/ALK tyrosine kinase receptor/Nucleophosmin (Homo sapiens); experiment: Induction of CRL4/CRBN ubiquitin ligase-mediated NPM-ALK fusion protein degradation in human SU-DHL1 cells assessed as inhibition of ALK autophosphorylation at Y1507 residue pretreated at 100 nM for 2 hrs followed by compound washout and measured after 8 hrs by Western blot analysis; format: cell-based
Method in brief: (§3)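 Washout in SU-DHL-1 cells: DMSO or 100 nM compound for 2 h, then a PBS wash and incubation in fresh medium for the indicated times. Lysates were immunoblotted for NPM-ALK, p-ALK Y1507 and p-STAT3 Y705, with GAPDH as the reference.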

[11] = target: T3, Protein cereblon/ALK tyrosine kinase receptor/Echinoderm microtubule-associated protein-like 4 (Homo sapiens); experiment: Induction of CRL4/CRBN ubiquitin ligase-mediated EML4-ALK fusion protein degradation assessed as inhibition of ALK autophosphorylation at Y1507 residue in human NCI-H2228 cells at 60 nM after 8 to 24 hrs by Western blot analysis; format: cell-based; method in brief: as §2
[12] = target: T1, Protein cereblon/ALK tyrosine kinase receptor/Nucleophosmin (Homo sapiens); experiment: Induction of CRL4/CRBN ubiquitin ligase-mediated NPM-ALK fusion protein degradation in human SU-DHL1 cells assessed as reduction in STAT3 phosphorylation at Y705 residue pretreated at 100 nM for 2 hrs followed by compound washout and measured after 8 hrs by Western blot analysis; format: cell-based; method in brief: as §3
[13] = target: T1, Protein cereblon/ALK tyrosine kinase receptor/Nucleophosmin (Homo sapiens); experiment: Induction of CRL4/CRBN ubiquitin ligase-mediated NPM-ALK fusion protein degradation in human SU-DHL1 cells pretreated at 100 nM for 2 hrs followed by compound washout and measured after 8 hrs by Western blot analysis; format: cell-based; method in brief: as §3
[14] = target: T2, ALK tyrosine kinase receptor; experiment: Inhibition of ALK autophosphorylation at Y1507 residue in human SU-DHL1 cells after 16 hrs by Western blot analysis; format: cell-based; method in brief: as §1
SU-DHL-1 [15] = experiment: Toxicity against human SU-DHL1 cells assessed as cell death over 100 nM after 3 days by luminescence-based CellTiter-Glo assay; details: su-dhl-1, 72 h
[16] = target: T2, ALK tyrosine kinase receptor; experiment: Inhibition of ALK autophosphorylation at Y1507 residue in human SU-DHL1 cells at 100 nM after 16 hrs by Western blot analysis; format: cell-based; method in brief: as §1
[17] = target: T1, Protein cereblon/ALK tyrosine kinase receptor/Nucleophosmin (Homo sapiens); experiment: Induction of CRL4/CRBN ubiquitin ligase-mediated NPM-ALK fusion protein degradation in human SU-DHL1 cells pretreated with MG-132 for 2 hrs followed by compound addition at 100 nM and measured after 6 hrs by Western blot analysis; format: cell-based
[18] = target: T2, ALK tyrosine kinase receptor; experiment: Inhibition of ALK autophosphorylation at Y1507 residue in human NCI-H2228 cells after 16 hrs by Western blot analysis; format: cell-based; method in brief: as §1
[19] = target: T3, Protein cereblon/ALK tyrosine kinase receptor/Echinoderm microtubule-associated protein-like 4 (Homo sapiens); experiment: Induction of CRL4/CRBN ubiquitin ligase-mediated EML4-ALK fusion protein degradation in human NCI-H2228 cells assessed as reduction in STAT3 phosphorylation at Y705 residue after 16 hrs by Western blot analysis; format: cell-based; method in brief: as §1
[20] = target: T1, Protein cereblon/ALK tyrosine kinase receptor/Nucleophosmin (Homo sapiens); experiment: Induction of CRL4/CRBN ubiquitin ligase-mediated NPM-ALK fusion protein degradation in human SU-DHL1 cells pretreated with ceritinib for 2 hrs followed by compound addition at 100 nM and measured after 6 hrs by Western blot analysis; format: cell-based
SU-DHL-1 [21] = experiment: Growth inhibition of human SU-DHL1 cells after 3 days by luminescence-based CellTiter-Glo assay; format: functional, cell-based
[22] = target: T2, ALK tyrosine kinase receptor; experiment: Binding affinity to wild-type human partial length ALK (I1088 to E1409 residues) expressed in mammalian expression system by KINOMEscan assay
[23] = Plasma concentration in Swiss Albino mouse at 50 mg/kg, ip after 12 hrs; format: ADME, organism-based
Method in brief: (§4)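 Male Swiss Albino mice received a single 50 mg/kg intraperitoneal dose, with clinical signs monitored. Plasma was sampled at 30 min, 1, 2, 4, 8 and 12 h post dose. Values are the average of 3 animals ± SD.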

[24] = Plasma concentration in Swiss Albino mouse at 50 mg/kg, ip after 2 hrs; format: ADME, organism-based; method in brief: as §4
Mus musculus = experiment: Toxicity in Swiss Albino mouse assessed as drug tolerability at 50 mg/kg, ip; format: organism-based; details: in vivo; method in brief: as §4

SMILES: Cc1cc(Nc2ncc(Cl)c(Nc3ccccc3S(=O)(=O)C(C)C)n2)c(OC(C)C)cc1C1CCN(CC(=O)NCCOCCOCCOCCOCCOCCNc2cccc3c2C(=O)N(C2CCC(=O)NC2=O)C3=O)CC1 (configuration not stated)
Activity [1]: > 90%
inhibition [2]: Active
Activity [3]: inactive
inhibition [4]: Active
Activity [5]: inactive
IC50 (NCI-H2228): 46 nM
inhibition [6]: Active
Activity [7]: Active
Activity [8]: Active
inhibition [9]: > 90%
Activity [10]: inactive
Activity [11]: Active
Activity [12]: inactive
Activity [13]: inactive
inhibition [14]: Dose-dependent effect
Activity (SU-DHL-1 [15]): Toxic
inhibition [16]: > 90%
Activity [17]: inactive
inhibition [18]: Dose-dependent effect
Activity [19]: Dose-dependent effect
Activity [20]: Active

Kd [22]: 78 nM
SMILES: Cc1cc(Nc2ncc(Cl)c(Nc3ccccc3S(=O)(=O)C(C)C)n2)c(OC(C)C)cc1C1CCN(CC(=O)NCCNc2cccc3c2C(=O)N(C2CCC(=O)N(C)C2=O)C3=O)CC1 (configuration not stated)
growth inhibition (GI) (SU-DHL-1 [21]): inactive
growth inhibition (GI) (NCI-H2228): inactive

SMILES: Cc1cc(Nc2ncc(Cl)c(Nc3ccccc3S(=O)(=O)C(C)C)n2)c(OC(C)C)cc1C1CCNCC1 [CERITINIB]
Activity (SU-DHL-1 [15]): Toxic

Kd [22]: 54 nM
SMILES: Cc1cc(Nc2ncc(Cl)c(Nc3ccccc3S(=O)(=O)C(C)C)n2)c(OC(C)C)cc1C1CCN(CC(=O)NCCOCCOCCOCCOCCOCCNc2cccc3c2C(=O)N(C2CCC(=O)N(C)C2=O)C3=O)CC1 (configuration not stated)
growth inhibition (GI) (SU-DHL-1 [21]): inactive
growth inhibition (GI) (NCI-H2228): inactive

SMILES: Cc1cc(Nc2ncc(Cl)c(Nc3ccccc3S(=O)(=O)C(C)C)n2)c(OC(C)C)cc1C1CCN(CC(=O)NCCNc2cccc3c2C(=O)N(C2CCC(=O)NC2=O)C3=O)CC1 (configuration not stated)
Activity [1]: > 90%
inhibition [2]: Active
Activity [3]: inactive
inhibition [4]: Active
Activity [5]: inactive
IC50 (NCI-H2228): 33 nM
inhibition [6]: Active
Activity [7]: Active
Activity [8]: Active
inhibition [9]: > 90%
Activity [10]: inactive
concentration at 12 h [23]: 340 nM
concentration at 2 h [24]: 3000 nM
Activity [11]: Active
Activity [12]: inactive
Activity [13]: inactive
inhibition [14]: Dose-dependent effect
Activity (SU-DHL-1 [15]): Toxic
inhibition [16]: > 90%
Activity (Mus musculus): Non-Toxic
Activity [17]: inactive
inhibition [18]: Dose-dependent effect
Activity [19]: Dose-dependent effect
Activity [20]: Active
